Experimental data of several laboratories.
Lines come from different studies, so protocols differ.
Target: Prostaglandin G/H synthase 2 (PTGS2, Homo sapiens, UniProt P35354)
Observed: enzyme activity
Mode: inhibitor
Sequence (P35354 18-604, as in one of the studies): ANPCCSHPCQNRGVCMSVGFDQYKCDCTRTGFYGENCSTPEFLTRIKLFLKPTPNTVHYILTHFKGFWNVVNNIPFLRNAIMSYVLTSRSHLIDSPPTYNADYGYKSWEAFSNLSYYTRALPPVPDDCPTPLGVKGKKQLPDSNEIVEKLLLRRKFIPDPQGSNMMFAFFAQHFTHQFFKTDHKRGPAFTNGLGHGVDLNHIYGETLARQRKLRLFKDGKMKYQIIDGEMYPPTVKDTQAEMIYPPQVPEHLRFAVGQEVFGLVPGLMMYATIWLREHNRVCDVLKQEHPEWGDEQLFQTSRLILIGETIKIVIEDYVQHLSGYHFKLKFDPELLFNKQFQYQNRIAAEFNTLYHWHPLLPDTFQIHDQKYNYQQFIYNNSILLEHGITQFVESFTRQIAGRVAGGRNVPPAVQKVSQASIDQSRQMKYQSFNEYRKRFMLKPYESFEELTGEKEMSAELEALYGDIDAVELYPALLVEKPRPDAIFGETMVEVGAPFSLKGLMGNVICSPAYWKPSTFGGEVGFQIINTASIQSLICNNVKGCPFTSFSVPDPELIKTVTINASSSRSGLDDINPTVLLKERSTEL

SMILES	IC50 [µM]
Cc1ccc(S(=O)(=O)[N](Nc2ccc([N+](=O)[O-])cc2[N+](=O)[O-])[Sn]([Cl])[Cl])cc1	2.74
CC(=NNC(=O)c1cc(-c2ccccc2)n(-c2ccc(S(N)(=O)=O)cc2)n1)c1ccc(C)cc1	1.34
O=C(COC(=O)c1ccccc1Nc1cccc(C(F)(F)F)c1)Nc1ccc(F)cc1	58
COc1cc(NC(=O)c2cnn(-c3ccc([N+](=O)[O-])cc3)c2C(F)(F)F)cc(OC)c1	5.78
Cc1ccc(S(=O)(=O)NNC(=O)COC(=O)c2ccccc2Nc2cccc(C(F)(F)F)c2)cc1	9
Cc1ccc(S(=O)(=O)NNc2ccc([N+](=O)[O-])cc2[N+](=O)[O-])cc1	4.74
O=C(Nc1ccc(-c2ccccc2)cc1)c1cnn(-c2ccc([N+](=O)[O-])cc2)c1C(F)(F)F	6
NS(=O)(=O)c1ccc(-n2nc(C(=O)NN=Cc3cccnc3)cc2-c2ccccc2)cc1	3.93
